The source of these data is ChEMBL document CHEMBL3407367 (J Med Chem, 2015).

Values after ≈ are worked out from the molar mass of the structure shown. Active and inactive are the calls of the source. The calls are words filed in the database; no cut-off is given here. Positions of bridges follow the written chain, without caps; N, C: chain ends. Non-standard residues stand in square brackets, D forms with d. Residues, ends and D or L forms follow the SMILES beside them. Trp(1-Me) = Cn1cc(C[C@H](N)C(=O)O)c2ccccc21; 1Nal = N[C@@H](Cc1cccc2ccccc12)C(=O)O

Data set [1] is described as follows: Solubility of the compound in PBS at pH 7.4 after 24 to 48 hrs by spectrophotometry. The class given is physicochemical. A digest of the protocol:
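About 1 mg peptide put in 200 μL PBS pH 7.4 (top reportable value 5 mg/mL). Vortexed 30 s, centrifuged 13000g for 5 min. Supernatant A280 read and converted to concentration by Beer–Lambert, with extinction coefficients from Trp/Tyr count. Samples held at 4 °C and re-read at 24 and 48 h. Mean and standard deviation of three readings per sample.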

Data set [2] relates to RPE. The data set is described as follows: Inhibition of complement activation in human fetal RPE cells assessed as reduction in C5b-9 formation at 1 uM by fluorescence assay in presence of complement-competant human serum. The class given is cell-based. A digest of the protocol: (§1)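 Human fetal RPE cells from two donor lines (081309, 072810) were grown on porous supports in Miller medium with 5% FCS. Peptide (1 µM; one experiment 1, 10, 50 µM) in serum-free medium with 10% human complement serum was premixed 30 min at RT, then incubated overnight at 37 °C. Samples were PFA-fixed and sections immunostained; the confocal C5b-9/ApoE area ratio is given as % of serum-only control; n = 10; Mann–Whitney U.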

Data set [3] relates to RPE. Briefly: Inhibition of complement activation in human fetal RPE cells assessed as reduction in C5b-9 formation at 50 uM by fluorescence assay in presence of complement-competant human serum. The class given is cell-based. The procedure, abridged: as §1
In a further data set the target is Complement C3 (Homo sapiens, UniProt P01024). The data set is described as follows: Inhibition of C3 cleavage in human serum assessed as reduction in C5b-9 formation compound preincubated for 15 mins measured 1 hr post LPS stimulation by ELISA. In general terms: ELISA stands for enzyme-linked immunosorbent assay.
Complement C3, sequence (P01024 23-667 limits assumed): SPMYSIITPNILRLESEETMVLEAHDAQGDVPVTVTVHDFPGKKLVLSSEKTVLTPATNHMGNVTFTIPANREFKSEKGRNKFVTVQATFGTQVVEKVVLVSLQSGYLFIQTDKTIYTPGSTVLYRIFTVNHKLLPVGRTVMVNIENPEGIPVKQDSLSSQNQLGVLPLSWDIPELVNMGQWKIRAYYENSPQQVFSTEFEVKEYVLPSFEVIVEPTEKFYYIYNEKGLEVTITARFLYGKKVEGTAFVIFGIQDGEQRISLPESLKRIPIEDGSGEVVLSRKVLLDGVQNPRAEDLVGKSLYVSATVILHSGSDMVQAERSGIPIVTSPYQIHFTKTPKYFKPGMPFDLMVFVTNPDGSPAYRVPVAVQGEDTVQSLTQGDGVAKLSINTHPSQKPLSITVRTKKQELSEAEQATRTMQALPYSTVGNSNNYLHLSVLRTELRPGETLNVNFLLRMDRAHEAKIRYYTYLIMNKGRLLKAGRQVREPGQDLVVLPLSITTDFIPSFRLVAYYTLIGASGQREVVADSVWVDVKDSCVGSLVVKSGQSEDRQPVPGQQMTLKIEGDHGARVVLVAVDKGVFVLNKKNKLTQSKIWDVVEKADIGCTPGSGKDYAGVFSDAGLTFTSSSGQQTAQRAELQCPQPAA
Complement C3, sequence (P01024 672-1663 limits assumed): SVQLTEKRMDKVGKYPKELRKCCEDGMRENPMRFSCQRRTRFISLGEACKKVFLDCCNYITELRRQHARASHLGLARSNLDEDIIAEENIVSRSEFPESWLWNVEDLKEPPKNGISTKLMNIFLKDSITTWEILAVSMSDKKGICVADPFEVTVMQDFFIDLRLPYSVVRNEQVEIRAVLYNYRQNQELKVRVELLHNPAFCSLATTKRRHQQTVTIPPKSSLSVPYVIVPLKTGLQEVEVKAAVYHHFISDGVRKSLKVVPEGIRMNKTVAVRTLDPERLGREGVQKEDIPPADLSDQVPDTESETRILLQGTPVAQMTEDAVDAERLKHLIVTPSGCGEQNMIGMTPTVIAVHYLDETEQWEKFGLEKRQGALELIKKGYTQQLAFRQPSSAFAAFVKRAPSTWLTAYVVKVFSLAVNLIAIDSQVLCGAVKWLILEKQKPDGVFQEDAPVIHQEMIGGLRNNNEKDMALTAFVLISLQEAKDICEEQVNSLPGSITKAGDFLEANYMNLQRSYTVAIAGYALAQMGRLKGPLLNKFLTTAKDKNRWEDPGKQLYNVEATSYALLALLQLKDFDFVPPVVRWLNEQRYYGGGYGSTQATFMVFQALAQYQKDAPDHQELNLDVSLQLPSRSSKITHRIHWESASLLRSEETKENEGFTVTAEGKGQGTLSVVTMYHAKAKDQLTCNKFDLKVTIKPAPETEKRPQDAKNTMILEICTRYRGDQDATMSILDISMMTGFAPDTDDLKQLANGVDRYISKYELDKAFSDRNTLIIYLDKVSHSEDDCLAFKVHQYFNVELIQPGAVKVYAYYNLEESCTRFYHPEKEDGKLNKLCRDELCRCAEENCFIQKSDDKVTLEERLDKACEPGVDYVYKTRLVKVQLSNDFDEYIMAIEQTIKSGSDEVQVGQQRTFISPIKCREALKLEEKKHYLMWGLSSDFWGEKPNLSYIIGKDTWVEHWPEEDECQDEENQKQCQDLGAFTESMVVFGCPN

Consider `CC[C@H](C)[C@H](NC(C)=O)C(=O)N[C@H]1CSSC[C@@H](C(=O)N[C@H](C(N)=O)[C@@H](C)O)NC(=O)[C@H](CCCNC(=N)N)NC(=O)[C@H](Cc2cnc[nH]2)NC(=O)[C@H](Cc2cccc3ccccc23)NC(=O)CNC(=O)[C@H](Cc2c[nH]c3ccccc23)NC(=O)[C@H](CC(=O)O)NC(=O)[C@H](CCC(N)=O)NC(=O)[C@H](Cc2c[nH]c3ccccc23)NC(=O)[C@H](C(C)C)NC1=O` (Ac-ICVWQDWG[1Nal]HRCT-NH2; disulfide 2-12), for which the concentration in solution in data set [1] (solubility) was 100 µg/mL (≈ 57.5 µM).

Turning to `CC[C@H](C)[C@H](NC(=O)[C@H](CO)NC(=O)[C@H](CCCNC(=N)N)NC(C)=O)C(=O)N[C@H]1CSSC[C@@H](C(=O)N[C@H](C(N)=O)[C@@H](C)O)NC(=O)[C@H](CCCNC(=N)N)NC(=O)[C@H](Cc2cnc[nH]2)NC(=O)[C@H](C)NC(=O)CNC(=O)[C@H](Cc2c[nH]c3ccccc23)NC(=O)[C@H](CC(=O)O)NC(=O)[C@H](CCC(N)=O)NC(=O)[C@H](Cc2ccc(O)cc2)NC(=O)[C@H](C(C)C)NC1=O`, the concentration in solution in data set [1] (solubility) was 5000 µg/mL (≈ 2730 µM). The inhibition result with RPE [2] was “Active”.

In data set [1], `CC[C@H](C)[C@H](N)C(=O)N[C@H]1CSSC[C@@H](C(=O)N[C@H](C(N)=O)[C@@H](C)O)NC(=O)[C@H](CCCN=C(N)N)NC(=O)[C@H](Cc2cnc[nH]2)NC(=O)[C@H](Cc2cnc[nH]2)NC(=O)CNC(=O)[C@H](Cc2c[nH]c3ccccc23)NC(=O)[C@H](CC(=O)O)NC(=O)[C@H](CCC(N)=O)NC(=O)[C@H](C(C)C)NC(=O)[C@H](C(C)C)NC1=O` [COMPSTATIN] had a solubility of 4500 µg/mL (≈ 2900 µM).

Take `CC[C@H](C)[C@H](NC(C)=O)C(=O)N[C@H]1CSSC[C@@H](C(=O)N[C@H](C(N)=O)[C@@H](C)O)NC(=O)[C@H](CCCNC(=N)N)NC(=O)[C@H](Cc2cnc[nH]2)NC(=O)[C@H](C)NC(=O)CNC(=O)[C@H](Cc2c[nH]c3ccccc23)NC(=O)[C@H](CC(=O)O)NC(=O)[C@H](CCC(N)=O)NC(=O)[C@H](Cc2cn(C)c3ccccc23)NC(=O)[C@H](C(C)C)NC1=O`: the solubility in data set [1] is 1900 µg/mL (≈ 1170 µM).

Compound `CC[C@H](C)[C@H](NC(C)=O)C(=O)N[C@H]1CSSC[C@@H](C(=O)N[C@H](C(N)=O)[C@@H](C)O)NC(=O)[C@H](CCCNC(=N)N)NC(=O)[C@H](Cc2cnc[nH]2)NC(=O)[C@H](C)NC(=O)CNC(=O)[C@H](Cc2c[nH]c3ccccc23)NC(=O)[C@H](CC(=O)O)NC(=O)[C@H](CCC(N)=O)NC(=O)[C@H](Cc2c[nH]c3ccccc23)NC(=O)[C@H](C(C)C)NC1=O` had a solubility in data set [1] of 3200 µg/mL (≈ 1980 µM). Also, in the data set on RPE [2], the inhibition entry was “Active”.

With `CC(=O)N[C@@H](CC(N)=O)C(=O)N[C@@H](CCCNC(=N)N)C(=O)N[C@@H](CC(C)C)C(=O)N[C@H]1CSSC[C@@H](C(=O)N[C@H](C(N)=O)[C@@H](C)O)NC(=O)[C@H](CCCNC(=N)N)NC(=O)[C@H](Cc2cnc[nH]2)NC(=O)[C@H](C)NC(=O)CNC(=O)[C@H](Cc2c[nH]c3ccccc23)NC(=O)[C@H](CC(=O)O)NC(=O)[C@H](CCC(N)=O)NC(=O)[C@H](Cc2c[nH]c3ccccc23)NC(=O)[C@H](C(C)C)NC1=O` (Ac-NRLCVWQDWGAHRCT-NH2; disulfide 4-14), in the data set on RPE [2], the inhibition result was “Active”.

As for `CC[C@H](C)[C@H](NC(=O)[C@H](CO)NC(=O)[C@H](CCCNC(=N)N)NC(C)=O)C(=O)N[C@H]1CSSC[C@@H](C(=O)N[C@H](C(N)=O)[C@@H](C)O)NC(=O)[C@H](CCCNC(=N)N)NC(=O)[C@H](Cc2cnc[nH]2)NC(=O)[C@H](C)NC(=O)CNC(=O)[C@H](Cc2c[nH]c3ccccc23)NC(=O)[C@H](CC(=O)O)NC(=O)[C@H](CCC(N)=O)NC(=O)[C@H](Cc2cccc3ccccc23)NC(=O)[C@H](C(C)C)NC1=O` (Ac-RSICV[1Nal]QDWGAHRCT-NH2; disulfide 4-14), in the data set on RPE [2], the inhibition entry was “Active”.

With `CC[C@H](C)[C@H](N)C(=O)N[C@H]1CSSC[C@@H](C(=O)N[C@H](C(N)=O)[C@@H](C)O)NC(=O)[C@H](CCCNC(=N)N)NC(=O)[C@H](Cc2cnc[nH]2)NC(=O)[C@H](Cc2cnc[nH]2)NC(=O)CNC(=O)[C@H](Cc2c[nH]c3ccccc23)NC(=O)[C@H](CC(=O)O)NC(=O)[C@H](CCC(N)=O)NC(=O)[C@H](C(C)C)NC(=O)[C@H](C(C)C)NC1=O`, the inhibition entry with RPE [3] is “Active”.

Take `CC[C@H](C)[C@H](NC(C)=O)C(=O)N[C@H]1CSSC[C@@H](C(=O)N[C@H](C(N)=O)[C@@H](C)O)NC(=O)[C@H](CCCNC(=N)N)NC(=O)[C@H](Cc2cnc[nH]2)NC(=O)[C@](C)(CC)NC(=O)CNC(=O)[C@H](Cc2c[nH]c3ccccc23)NC(=O)[C@H](CC(=O)O)NC(=O)[C@H](CCC(N)=O)NC(=O)[C@H](Cc2c[nH]c3ccccc23)NC(=O)[C@H](C(C)C)NC1=O`: the inhibition result in the data set on RPE [2] was “Active”.

`CC[C@H](C)[C@H](NC(C)=O)C(=O)N[C@H]1CSSC[C@@H](C(=O)N[C@H](C(N)=O)[C@@H](C)O)NC(=O)[C@H](CCCNC(=N)N)NC(=O)[C@H](Cc2cnc[nH]2)NC(=O)[C@H](Cc2cccc3ccccc23)NC(=O)CNC(=O)[C@H](Cc2c[nH]c3ccccc23)NC(=O)[C@H](CC(=O)O)NC(=O)[C@H](CCC(N)=O)NC(=O)[C@H](Cc2cn(C)c3ccccc23)NC(=O)[C@H](C(C)C)NC1=O` (Ac-ICV[Trp(1-Me)]QDWG[1Nal]HRCT-NH2; disulfide 2-12): the IC50 on Complement C3 turned out to be 4 µM. The same compound showed a solubility in data set [1] of 100 µg/mL (≈ 57 µM).

Turning to `CC(=O)N[C@@H](CC(N)=O)C(=O)N[C@@H](CCCNC(=N)N)C(=O)N[C@@H](CC(C)C)C(=O)N[C@H]1CSSC[C@@H](C(=O)N[C@H](C(N)=O)[C@@H](C)O)NC(=O)[C@H](CCCNC(=N)N)NC(=O)[C@H](Cc2cnc[nH]2)NC(=O)[C@H](Cc2cccc3ccccc23)NC(=O)CNC(=O)[C@H](Cc2c[nH]c3ccccc23)NC(=O)[C@H](CC(=O)O)NC(=O)[C@H](CCC(N)=O)NC(=O)[C@H](Cc2c[nH]c3ccccc23)NC(=O)[C@H](C(C)C)NC1=O` (Ac-NRLCVWQDWG[1Nal]HRCT-NH2; disulfide 4-14), the inhibition result with RPE [2] is “Active”.

What is called solubility is the concentration that dissolves in the medium under given conditions. A higher solubility goes with much dissolved substance. As a reminder, the IC50 is the point on the concentration scale where inhibition reaches its midpoint.
